Source: PubChem (The Scripps Research Institute Molecular Screening Center)
Most compounds without a hit are left out; they make up all but 3.4% or so of the library.
TAAR1 agonist: agonists of human TAAR1 | Q96RJ0 | CHO RD-HGA16 TAAR1, Fluo-8 calcium fluorescence; vehicle wells 0%, saturating PEA agonist 100% | activation, % at 3 µM | 360,000 tested, 0.99% active;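 active means activation above the mean activation of all test compounds in the run plus 3 SD, cut at about 38% in these data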
Target sequence (Q96RJ0 whole entry, looked up): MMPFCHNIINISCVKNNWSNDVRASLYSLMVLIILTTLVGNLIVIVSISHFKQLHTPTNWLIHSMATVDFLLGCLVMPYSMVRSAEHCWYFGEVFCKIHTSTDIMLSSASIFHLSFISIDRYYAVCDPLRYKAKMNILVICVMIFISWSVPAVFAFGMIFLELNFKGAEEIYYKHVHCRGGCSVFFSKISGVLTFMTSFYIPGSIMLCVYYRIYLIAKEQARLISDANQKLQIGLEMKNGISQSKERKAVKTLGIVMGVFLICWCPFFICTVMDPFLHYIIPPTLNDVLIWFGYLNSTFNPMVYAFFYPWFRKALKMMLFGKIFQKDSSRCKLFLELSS
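Test system: RD-HGA16 (CHO) cells co-expressing Gα16 and hTAAR1 / Benchmarks: DMSO vehicle as 0%, PEA at EC100 as 100% / Repeats: no replicates (n 1) / Measure: % activation from peak over basal fluorescence ratio, DMSO-to-PEA scaled / Timing: 17-24 h plating, Fluo-8 75 min 37 °C, 30 min RT / Technique: kinetic Fluo-8 calcium fluorescence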
TAAR1 antagonist: human TAAR1 antagonism; Q96RJ0; CHO RD-HGA16 TAAR1, Fluo-8 calcium fluorescence, antagonist; inhibition, % at 3 µM; 360,000 tested, 1.5% active; AID 624466;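 active means inhibition above a per-plate cutoff, the mean inhibition of test compounds on that plate plus 3 SD, cut at about 49% in these data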;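 further: 0% = DMSO plus EC80 beta-PEA response and 100% = DMSO alone without agonist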
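Test system: CHO RD-HGA16 cells bearing hTAAR1 | Reagent: β-PEA, EC80 | Compound dosing: 3 µM, single point | Schedule: Dye loading 75 min at 37 °C, then 30 min room temperature | Signal: Calcium fluorescence with Fluo-8 | Evaluation: Percent inhibition of PEA-evoked calcium signal, max/basal emission ratio | Control set: DMSO-only wells and EC80 β-PEA-stimulated wells | Repeats: Singlicate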
M1 ag: activates human CHRM1 receptor; P11229; CHO-K1 hM1, Fluo-8 calcium fluorescence, agonist mode; 0% DMSO, 100% acetylcholine EC100; activation, % at 3 µM; 360,000 tested, 0.33% active; AID 588814;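 active means activation above the run's mean compound activation plus 3 SD, cut at about 16% in these data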;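 further: peak over basal fluorescence ratio within a 140 s kinetic read after compound addition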
M1 PAM: potentiates human M1 receptor response to acetylcholine; P11229; CHO-K1 hM1, Fluo-8 calcium fluorescence, ACh EC20; 0% = ACh EC20, 100% = maximal ACh; activation, % at 3 µM; 360,000 tested, 0.088% active; AID 588819; in the data active means activation above about 19%, passing the limit was not always enough
CHRM1 antagonist: human CHRM1 antagonism; P11229; CHO-K1 hM1, Fluo-8 calcium fluorescence, ACh EC80 antagonist; inhibition, % at 3 µM; 360,000 tested, 1.3% active;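 active means percent inhibition above its own plate's cutoff, namely the mean of that plate's compound wells plus 3 SD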;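 further: peak over basal fluorescence ratio during 140 s after agonist addition; 0% = ACh EC80 plus DMSO and 100% = DMSO alone without agonist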
Active calls of the source: *; x = no result given.

SMILES | TAAR1 agonist | TAAR1 antagonist | M1 ag | M1 PAM | CHRM1 antagonist
O=C(Nc1ccc2oc(-c3ccccc3)nc2c1)c1ccccc1F | 12 | 24 | -1 | 2 | -19
O=C1NC[C@H](CCCCN2C[C@H](Cc3ccccc3)N(CCC3CCCCC3)C(=O)C2=O)N(CCc2ccc(O)cc2)C1=O | 9 | -31 | x | x | x
CCOC(=O)c1c(C)oc2c1c(CN1CCN(C(=O)OCC)CC1)c(O)c1ccccc12 | 4 | 12 | 17* | -8 | 1
Cc1cc(Nc2cccc(F)c2)cc(=O)n1-c1cccc(F)c1 | -2 | -2 | x | x | x
O=C(Cc1ccc(Br)cc1)NNC(=O)Nc1ccc(Cl)cc1 | 2 | 3 | -5 | 11 | -5
Cc1ccccc1N1CCN(CCN2C(=O)CC(=C3c4ccccc4-c4ccccc43)C2=O)CC1 | 12 | -9 | -1 | 6 | -7
CCOc1ccc(-n2c(-c3ccc(Br)cc3)c[n+]3c2CCCCC3)cc1 | 9 | 2 | -12 | -27 | 30*
O=c1cccc(-c2cccc3ccccc23)o1 | 0 | -12 | x | x | x
O=C(CNc1ccc(Br)cc1)Nc1ccc(S(=O)(=O)N2CCCCC2)cc1 | 23 | 15 | -1 | 2 | -8
Cc1cccc(Cl)c1NC(=O)NCCCN1CCOCC1 | 0 | -3 | x | x | x
O=C(COC(=O)c1ccc(S(=O)(=O)N2CCOCC2)cc1)Nc1nc(-c2ccccc2)cs1 | 14 | 10 | -2 | 7 | -6
Cc1cc(C(=O)COC(=O)c2ccc(Cl)c(S(N)(=O)=O)c2)c(C)n1C1CC1 | 10 | 49* | -3 | -2 | 4
Cc1ccc(NC(=O)COC(=O)C2(c3ccc(Cl)cc3)CCCC2)cc1 | 10 | 58* | -5 | -11 | 14
CCN(CC)S(=O)(=O)c1ccc(Nc2ccc(-c3ccc4c(c3)OCCO4)nn2)cc1 | 28 | 35 | 2 | -13 | 8
CN(C)CC/C=C1/c2cc(F)ccc2Sc2ccc(Cl)cc21 | 23 | -13 | -7 | -27 | 99*
O=C(Nc1cccc(C(F)(F)F)c1)c1cccc2c(-c3cccnc3)coc12 | x | x | -6 | -11 | 7
COc1cc(CN2CCN(c3ncc(Cc4ccccc4)cn3)CC2)cc(OC)c1 | 4 | -29 | x | x | x
COc1ccc(/C=N\NC(=O)c2ccccc2)cc1COc1ccccc1 | 5 | 32 | -2 | 2 | -5
COc1cccc(CN(C)C(=O)c2cc(-c3ccc(OC)c(OC)c3)nc3ccccc23)c1 | 3 | 51* | -2 | -3 | 29
CC(OC(=O)c1ccc2ncsc2c1)C(=O)Nc1cccc(Cl)c1 (stereo unspecified) | 0 | -20 | -4 | -14 | 32*
CC1(C)CC(=O)C=C(c2ccccc2-c2cccc(C(N)=O)c2)C1=O | 1 | -4 | x | x | x
Cc1ccc(N(C)S(=O)(=O)c2c[nH]c3ccc([N+](=O)[O-])cc23)cc1 | 3 | 51* | 0 | -3 | 8
COc1cc(Cl)c([C@@H]2C[C@H]3CN(c4ccccc4)C(=O)[C@]34CCCN24)cc1OC | 4 | -4 | -11 | 6 | -6
COC(=O)CCCCCCCCCCN1CCCCC1 | 2 | 9 | -8 | -24 | 27*
Nc1ccn([C@@H]2O[C@H](C(=O)N[C@H](Cc3ccccc3)C(=O)N3CCN(C(=O)N4CCCCC4)CC3)[C@@H](O)[C@H]2O)c(=O)n1 | -1 | -5 | x | x | x
SMILES | TAAR1 agonist | TAAR1 antagonist | M1 ag | M1 PAM | CHRM1 antagonist
Cc1nccn1CCc1n[nH]c(=S)n1Cc1ccccc1 | 8 | 17 | -5 | -21 | 60*
Cc1ccc(NC(=O)c2cccc(C(=O)Nc3ccc(C)cc3C(=O)O)c2)c(C(=O)O)c1 | 0 | -1 | 0 | 17 | -12
COc1cc(C(O)c2nc(-c3ccncc3)cs2)ccc1F (stereo unspecified) | 3 | -2 | 2 | -4 | 1
O=C(Nc1cccc(Br)c1)c1ccc(Cl)c(S(=O)(=O)N2CCOCC2)c1 | 30 | 73* | 1 | -28 | 43*
CCC(CC)c1nnc(NC(=O)Cc2c[nH]c3ccccc23)s1 | 33 | -13 | 0 | 12 | -8
CCOc1ccc2nc3cc(NCc4ccc(OC)cc4)ccc3c(N)c2c1 | x | x | -6 | 6 | -7
Cc1c(CCOC(=O)c2ccccc2)sc[n+]1CC(=O)c1ccc(Br)cc1 | x | x | -11 | -32 | 77*
CN(C(=O)c1cccc(NC(=O)Cc2ccc(NC(=O)C3CCN(C(=O)C4CCCC4)CC3)cc2)c1)C1CC1 | -1 | 0 | -4 | 8 | -12
O=C1/C(=C\c2ccc(O)cc2)SC(=S)N1c1cccnc1 | 30 | 34 | 17* | -10 | 19
CC(C)C(=O)NC(=S)Nc1ccc(S(=O)(=O)Nc2ccccc2)cc1 | 23 | 17 | -3 | -1 | -4
CCn1c(SCc2ccc(C(=O)Nc3cc(C)cc(C)c3)cc2)nnc1-c1ccncc1 | 22 | 59* | 3 | -8 | 31*
Cn1cccc1C1Nc2ccccc2NC2=C1C(=O)CC(C)(C)C2 (stereo unspecified) | 16 | 56* | 1 | -6 | 42*
Clc1ccc(OCCCN2CCCC2)cc1Cl | -1 | -1 | -6 | -21 | 38*
O=C1NC[C@H](c2ccccc2)OC(=O)[C@H](Cc2ccc(F)cc2)CC/C=C/C[C@@H]1CC(=O)N(CCO)Cc1ccccc1 | 18 | 57* | -7 | -8 | 17
COc1cccc(C(=O)N[C@@H](Cc2cccnc2)C(=O)N2CCC[C@H]2C(=O)NC2CCCC2)c1 | 0 | 0 | x | x | x
O=C(OCC(=O)N(CCc1ccccc1)Cc1ccccc1)c1ccccc1O | 4 | 48 | -3 | -6 | 5
COc1cccc(C(=O)C2CCCN(CC3=Cc4cc(OC)ccc4OC3)C2)c1 (stereo unspecified) | 5 | -8 | -10 | -30 | 42*
CC(=O)OCC(=O)[C@@]1(O)CC[C@H]2[C@@H]3CCC4=CC(=O)C=C[C@]4(C)[C@@]3(Cl)[C@@H](Cl)C[C@@]21C | 1 | 13 | 37* | -14 | -21
O=C1NC[C@H](c2ccccc2)OC(=O)[C@H](Cc2ccc(F)cc2)C/C=C\C[C@H]1CC(=O)N(CCO)Cc1ccccc1 | 38* | 82* | 1 | -21 | 42*
Cn1cc(CN2CCN(c3ccccc3)CC2)c2ccccc21 | 15 | -2 | -8 | -18 | 31*
CCN(CC)CCN(C)C(c1cc2ccccc2o1)c1nnnn1C(C)(C)C (stereo unspecified) | 2 | -3 | x | x | x
Cc1cccc(C)c1NC(=O)C1C(c2ccc3c(c2)OCO3)=Nc2ccccc2N1C(=O)c1cccc2ccccc12 (stereo unspecified) | 3 | -2 | x | x | x
O=C(Nc1ccccc1)Nc1ccc2snnc2c1 | 40* | 17 | 9 | -9 | 20
CCCN1C(=O)/C(=C/c2c(N3CCNC(=O)C3CC(=O)OCC)nc3c(C)cccn3c2=O)SC1=S (stereo unspecified) | x | x | 13 | -17 | 39*
CC(Nc1nc(N2CCNCC2)nc2ccccc12)c1ccccc1 (stereo unspecified) | 39* | 39 | -8 | -5 | 8
